PAFAH2 inh: inhibitors of human PAFAH2 | Q99487 | recombinant PAFAH2, FP-rhodamine activity probe, fluorescence polarization | inhibition, % at 3.39 µM | 340,000 compounds, 0.99% hits | AID 492956;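 active means inhibition above the mean over all tested compounds plus 3 SD, cut at about 30% in these data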;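 further: inhibitors block probe labeling of enzyme so polarization drops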
PAFAH1B2 inh: inhibitors of human PAFAH1B2 | P68402 | recombinant PAFAH1B2, FP-rhodamine activity probe, fluorescence polarization | inhibition, % at 3.39 µM | 340,000 compounds, 1.2% hits;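 active means inhibition above the mean of all tested compounds plus 3 SD, cut at about 24% in these data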
VIM-2 inh: inhibitors of Pseudomonas aeruginosa VIM-2 metallo-beta-lactamase; AID 1527; 290,000 compounds, 0.89% hits; purified VIM-2, nitrocefin hydrolysis, epi-absorbance fluorescence; inhibition, % at 5.6 µM;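 active means inhibition above the mean of all tested compounds plus 3 SD, cutoff set per screening run, cut at about 7.5% in these data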;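 further: red hydrolysis product quenches plate fluorescence so inhibitors raise well fluorescence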
PAFAH1B3 FP inh: PAFAH1B3 (human) inhibition; recombinant PAFAH1B3, FP-rhodamine probe, fluorescence polarization; inhibition, % at 3.39 µM; 340,000 compounds, 0.28% hits; AID 492972; Q15102;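 active means inhibition above the screen-wide average of all tested compounds plus 3 SD, cut at about 25% in these data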
Target sequence (Q15102 whole entry, looked up): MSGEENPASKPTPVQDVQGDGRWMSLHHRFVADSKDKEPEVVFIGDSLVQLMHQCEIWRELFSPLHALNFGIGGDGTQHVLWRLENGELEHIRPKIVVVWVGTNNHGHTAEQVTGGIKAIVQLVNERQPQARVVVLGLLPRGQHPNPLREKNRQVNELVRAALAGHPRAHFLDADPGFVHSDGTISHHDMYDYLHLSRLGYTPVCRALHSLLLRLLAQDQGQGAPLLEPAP
IMP-1 inhibitor: inhibitors of Pseudomonas aeruginosa IMP-1 metallo-beta-lactamase. inhibition, % at 5.6 µM. purified IMP-1, nitrocefin hydrolysis, epi-absorbance fluorescence. 290,000 compounds, 0.45% hits;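 active means inhibition above the mean plus 3 SD of all compounds in the same screening run, cut at about 4.5% in these data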
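Material – recombinant IMP-1 enzyme, purified · Amount – IMP-1 0.2 nM before substrate addition · Medium – HEPES buffer pH 7.1 with ZnSO4 and Brij 35 · Timing – 25 °C, 15 min preincubation, 25 min reaction · Measured by – plate fluorescence quenching by hydrolysis product, ex 480/em 530 nm · Read-out – percent enzyme inhibition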
pPAFAH inh: inhibitors of human plasma PAF acetylhydrolase (pPAFAH) | Q13093 | recombinant pPAFAH, FP-rhodamine probe fluorescence polarization | inhibition, % at 3.39 µM | 330,000 compounds, 1.5% hits | AID 463082;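 active means inhibition above the mean inhibition across the screen plus 3 SD, cut at about 25% in these data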;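 further: inhibitors block binding of the rhodamine activity-based probe so polarization drops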
Target sequence (Q13093 whole entry, looked up): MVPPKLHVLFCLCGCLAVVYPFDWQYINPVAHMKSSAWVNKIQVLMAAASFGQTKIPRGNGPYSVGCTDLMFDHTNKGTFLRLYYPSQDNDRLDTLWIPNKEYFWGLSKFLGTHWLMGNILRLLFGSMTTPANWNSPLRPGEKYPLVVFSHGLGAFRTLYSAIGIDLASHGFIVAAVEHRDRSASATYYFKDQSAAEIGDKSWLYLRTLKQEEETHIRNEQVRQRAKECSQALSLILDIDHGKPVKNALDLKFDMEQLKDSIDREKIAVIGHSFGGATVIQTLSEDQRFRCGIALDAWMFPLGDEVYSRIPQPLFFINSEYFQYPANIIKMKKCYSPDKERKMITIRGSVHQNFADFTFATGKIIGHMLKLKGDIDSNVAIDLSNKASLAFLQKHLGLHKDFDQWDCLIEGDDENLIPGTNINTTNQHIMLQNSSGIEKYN
A number is an active result; 0 = inactive; - = not tested or not shown. This is a sample that favours compounds with a hit; in the whole collection about 3.6% have one here.

SMILES | PAFAH2 inh | PAFAH1B2 inh | VIM-2 inh | PAFAH1B3 FP inh | IMP-1 inhibitor | pPAFAH inh
CC1(C)CC(=O)C(C=Nc2ccc(O)c(N=CC3=C(O)CC(C)(C)CC3=O)c2)=C(O)C1 | 55 | 0 | 0 | 0 | 0 | 33
CCCCn1c(N)c(N(CC)C(=O)CN2C(=O)NC(C)(c3ccccc3)C2=O)c(=O)[nH]c1=O (configuration not stated) | 0 | 0 | 0 | 0 | 0 | 0
Nn1c(CSc2nc3ccccc3o2)nnc1CSc1nc2ccccc2o1 | 0 | 0 | 0 | 0 | 0 | 0
CCOc1ccccc1C1NC(=O)c2ccccc2N1 (configuration not stated) | 0 | 0 | - | 0 | - | -
O=C1C=C(Nc2ccc(O)cc2)C(=O)c2ccccc21 | 0 | 0 | 0 | 0 | 0 | 0
CN(Cc1ccccc1F)C(=O)c1cccc(NC(=O)CC2SC(N3CCCCC3)=NC2=O)c1 (configuration not stated) | 0 | 0 | - | 0 | - | -
Nc1ncnc2c1ncn2[C@@H]1O[C@H](CNCc2ccc(OCC(=O)Nc3nccs3)cc2)[C@@H](O)[C@H]1O | 0 | 0 | - | 0 | - | 0
CCN(CC)S(=O)(=O)c1ccc(N2CCOCC2)c(NC(=O)COc2ccccc2C)c1 | 0 | 0 | - | 0 | - | 0
Cc1ccc(S(=O)(=O)Nc2nc(C)c(C(=O)NNS(=O)(=O)c3ccccc3)s2)cc1 | 0 | 29 | 0 | 0 | 0 | 0
Cc1nn(C)cc1-c1n[nH]c(=S)n1-c1ccc(Cl)cc1 | 0 | 0 | 9.2 | 0 | 0 | 0
O=C(CCN1C(=O)/C(=C\C=C\c2ccccc2)SC1=S)Nc1ccc(C(=O)O)cc1 | 0 | 0 | 0 | 0 | 8.4 | 0
S=C(NCc1ccc(Cl)cc1Cl)Nc1ccccc1 | 0 | 0 | 0 | 0 | 0 | 33
Cc1c(C)c2ccc(OCC(=O)NCCN3CCOCC3)c(C)c2oc1=O | 0 | 0 | 11 | 0 | 0 | 0
Cc1ccc(Nc2ccccc2)cc1 | 0 | 0 | 0 | 0 | 0 | 0
Cc1nc2ccccn2c1-c1csc(Nc2ccc(C(=O)O)cc2)n1 | 0 | 0 | 0 | 0 | 0 | 0
O=S(=O)(Nc1ccc(-c2ccccc2)cc1)c1ccccc1 | 0 | 0 | - | 0 | - | -
COc1ccc(NC(=O)Nc2cc(C(C)(C)C)on2)cc1OC | 0 | 0 | 0 | 0 | 0 | 0
S=C(NCCN1CCOCC1)N/N=C/c1cccs1 | 0 | 0 | 0 | 0 | 0 | 0
COc1cc(NC(=O)COC(=O)Cn2cnc3c2c(=O)n(C)c(=O)n3C)cc(OC)c1 | 0 | 0 | - | 0 | - | 0
COc1cc(-c2ccc3c(=O)c4ccccc4n(C)c3c2)cc(OC)c1OC | 0 | 0 | 12 | 0 | 0 | 0
Cc1cc(SCc2cccc(C(F)(F)F)c2)nc(=O)[nH]1 | 0 | 0 | 0 | 0 | 0 | 0
CN(CC(=O)Nc1ccccc1Br)C(=O)c1ccccc1OCc1ccccc1Cl | 0 | 0 | - | 0 | - | -
O=C(Cn1nc(Br)nc1Br)c1ccccc1 | 51.5 | 29.4 | 0 | 46.7 | 0 | 0
Nc1ncn(CC(=O)c2ccccc2)n1 | 0 | 0 | 0 | 0 | 0 | 0
Oc1c(Cl)cc(CN2CCOCC2)c2cccnc12 | 0 | 0 | - | 0 | - | 28
SMILES | PAFAH2 inh | PAFAH1B2 inh | VIM-2 inh | PAFAH1B3 FP inh | IMP-1 inhibitor | pPAFAH inh
COCCn1c(=O)[nH]c(=O)c2c1nc(-c1ccc(-c3ccc(Cl)cc3[N+](=O)[O-])o1)n2Cc1ccccc1 | 0 | 0 | 0 | 0 | 0 | 27
CC1CCC2C(C1)c1sc(=O)[nH]c1SC2(C)C (configuration not stated) | 0 | 68 | 0 | 0 | 0 | 0
CC(C)(C)c1ccc(CCC(CC(=O)O)CC(=O)O)cc1 | 0 | 26.6 | 0 | 0 | 0 | 0
CN(Cc1ccco1)S(=O)(=O)c1nnc(NC(=O)c2ccccc2Cl)s1 | 0 | 0 | 9.1 | 0 | 0 | 0
CC(C)(C)OC(=O)NCCCC1=CC2=CC(=O)C(C)(OC(=O)c3ccc(Cl)nc3)C(=O)C2=CO1 (configuration not stated) | - | - | - | - | - | 40.4
CSc1ccc(C=NNc2ccc(S(=O)(=O)Nc3ccccc3C(=O)O)cc2[N+](=O)[O-])cc1 | 0 | 0 | - | 0 | - | 0
O=C(NNC(=O)c1ccccc1O)c1ccc(S(=O)(=O)Nc2ccccc2)cc1 | 0 | 0 | - | 0 | - | 0
CCN(c1ccccc1)S(=O)(=O)c1ccc(C(=O)NC2CCN(Cc3ccccc3)CC2)cc1 | 0 | 0 | - | 0 | - | 0
CN(C)c1ccc(/C=N/N(CCC#N)C2=NS(=O)(=O)c3ccccc32)cc1 | 0 | 0 | 9.1 | 0 | 0 | 0
O=C1CC(c2ccccc2)(c2ccccc2)c2ccccc21 | 0 | 0 | - | 0 | - | -
O=C(O)C1=CC[C@@H](c2ccc(Cl)cc2)N(S(=O)(=O)c2ccc(Cl)cc2)[C@H]1c1ccc(Br)cc1 | 0 | 88 | - | 0 | - | 0
Cc1ccc(N(C)S(=O)(=O)c2csc(C(N)=O)c2)cc1C | 0 | 0 | 0 | 0 | 0 | 0
O=C(O)COc1ccc(Br)cc1/C=C1/SC(=O)N(CC(=O)N2CCCC2)C1=O | 0 | 0 | 0 | 0 | 42.8 | 0
O=C(O)c1[nH]c2ccccc2c1NS(=O)(=O)c1ccc(F)cc1 | 0 | 24.1 | 0 | 0 | 0 | 0
O=C(O)c1ccc2cccnc2c1O | 0 | 0 | 10.2 | 0 | 0 | 0
COc1ccc(N2CCN(C(=O)c3cccc(S(=O)(=O)N4CCCc5ccccc54)c3)CC2)cc1 | 0 | 0 | - | 0 | - | 0
CCCc1[nH][nH]c(=O)c1C(c1ccccc1)C(C#N)C#N (configuration not stated) | 0 | 0 | 9.1 | 0 | 0 | 0
CC(=O)NC(c1ccccc1)c1cc(Cl)c2cccnc2c1O (configuration not stated) | 0 | 0 | 0 | 0 | 0 | 0
COc1ccc(NC(=O)C2CCN(S(=O)(=O)c3cccc4nonc34)CC2)cc1OC | 0 | 0 | 0 | 0 | 0 | 0
Cc1cc(=O)oc2cc(OCC(=O)NCCCN3CCOCC3)ccc12 | 0 | 0 | 0 | 0 | 0 | 0
O=C(O)c1cc(N/N=C2/CC(c3ccccc3)Oc3ccccc32)ccc1Cl (configuration not stated) | 0 | 0 | 0 | 0 | 0 | 34
COc1ccc(O)c(C(c2c(C)[nH][nH]c2=O)c2c(C)[nH][nH]c2=O)c1 | 0 | 27 | 0 | 38 | 0 | 0
CCOc1cccc(=O)c2c(C)n(Cc3ccco3)c(C)c12 | 0 | 0 | 0 | 0 | 0 | 33
CCOC(=O)C1CCN(C(=O)NS(=O)(=O)c2ccc(C)cc2)CC1 | 0 | 0 | 0 | 0 | 9.6 | 0
O=c1cc(-c2ccc([N+](=O)[O-])cc2)nc2cc(-c3ccc(F)cc3)[nH]n12 | 0 | 58 | 0 | 0 | 0 | 33
NNC(=O)c1sc2cc(C(F)(F)F)cnc2c1-c1ccccn1 | - | - | 0 | - | 0 | 0
Cc1nn(-c2ccccc2)c(Cl)c1C(=O)NCCN(C)C | 0 | 0 | 0 | 0 | 0 | 0
CC(=O)N1c2ccc(C)cc2C(c2ccccc2)CC1C (configuration not stated) | 0 | 0 | 0 | 0 | 13.8 | 0

High-throughput results as filed in PubChem.
